Experimental data: ChEMBL document CHEMBL5030518, “Phorbol Diesters and 12-Deoxy-16-hydroxyphorbol 13,16-Diesters Induce TGFα Release and Adult Mouse Neurogenesis” (2021)
The source made the active and inactive calls. No cut-off for these calls is given here.

Experiments:
[1] = Induction of TGFalpha release in serum-starved HEK293T cells coexpressing GFP fused mCherry assessed as reduction in mCherry/GFP ratio at 0.5 uM measured up to 180 mins by time-lapse microscopic analysis relative to control; type: functional, Homo sapiens, HEK-293T; parameters: scale not given: the % may be the effect or the level left; settings: time min <=180
How it was run: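 HEK293T transfected with mCherry-TGFα-GFP fusion (mCherry N-terminal, GFP C-terminal), left overnight, then serum-starved 30 min in serum-free FluoroBrite DMEM. Compound added at 0.5 µM; live time-lapse imaging over 180 min. Membrane mCherry/GFP ratio normalized to pre-stimulation average; mean normalized ratio, n = 40.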

HEK-293T = assay: Induction of TGFalpha release in serum-starved HEK293T cells coexpressing GFP fused mCherry assessed as reduction in mCherry/GFP ratio at 0.5 uM measured up to 180 mins by time-lapse microscopic analysis; type: functional, cell-based; settings: Homo sapiens, time min <=180
How it was run: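 HEK293T cells transfected with an mCherry-TGFα-GFP fusion (mCherry N-terminal, GFP C-terminal) and left overnight. Cells were then serum-starved 30 min in serum-free medium. Compounds were added at 0.5 μM and time-lapse imaging ran for 180 min. Membrane mCherry/GFP ratio was normalized to the pre-stimulation average, and the mean of n = 40 was reported.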

Neural Progenitor Cell [2] = assay: Induction of cell proliferation in mouse SVZ-derived neural progenitor cells assessed as neurosphere formation at up to 5 uM measured after 72 hrs by phase contrast microscopic analysis; type: functional, tissue-based; settings: dose microM <=5, time 72.0 hrs
How it was run: (§1)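 NPCs were isolated from the SVZ of postnatal day 7 CD1 mice and grown as floating neurospheres with bFGF. Increasing compound concentrations were added at seeding. After 72 h, neurosphere area was measured from phase-contrast images and expressed as % of bFGF-only control. Runs were in triplicate, at least […] independent times; mean ± SEM of nine measurements, two-tailed unpaired t-test.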

Neural Progenitor Cell [3] = assay: Induction of cell proliferation in mouse SVZ-derived neural progenitor cells assessed as neurosphere formation at up to 0.5 uM measured after 72 hrs by phase contrast microscopic analysis; type: functional, tissue-based; settings: dose microM <=0.5, time 72.0 hrs; how it was run: as §1
Brain [4] = assay: Induction of neurogenesis in CD-1 mouse brain assessed as increase in number of BrdU labeled proliferating cells at 5 uM, INH administered once daily for 3 days by confocal microscopic analysis; type: functional, tissue-based; settings: time 3.0 day
How it was run: (§2)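 Healthy 2-month-old male CD1 mice given intranasal solution daily for 3 days, 12 µL/day in saline vehicle (3 µL per delivery, alternating nostrils). BrdU 100 mg/kg i.p. on the last day. SVZ sections immunostained for BrdU and DCX. Positive cells counted blinded in every fifth section (6–8 per brain) at 20×. Values are per mm3; mean ± SEM, n = 6 per group.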

Brain [5] = assay: Induction of neurogenesis in CD-1 mouse brain assessed as increase in number of proliferative neuronal progenitors at 5 uM, INH administered once daily for 3 days by confocal microscopic analysis; type: functional, tissue-based; settings: time 3.0 day; how it was run: as §2
Brain [6] = assay: Induction of neurogenesis in CD-1 mouse brain at 5 uM, INH administered once daily for 3 days by confocal microscopic analysis; type: functional, tissue-based; settings: time 3.0 day
How it was run: (§3)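 Male CD1 mice, 2 months old, received 12 μL/day intranasally for 3 days, given as 3 μL portions alternating nostrils with the neck extended. Vehicle was saline; treatment was randomized and coded. BrdU 100 mg/kg i.p. was given on the last day. BrdU and DCX in the SVZ were detected by immunohistochemistry in every fifth section (6–8 per brain) at 20×, with blinded counting. n = 6/group; t-test versus vehicle.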

Brain [7] = assay: Induction of neurogenesis in CD-1 mouse brain at 10 nM, INH administered once daily for 3 days by confocal microscopic analysis; type: functional, tissue-based; settings: time 3.0 day; how it was run: as §3
Brain [8] = assay: Induction of neurogenesis in CD-1 mouse brain at 100 nM, INH administered once daily for 3 days by confocal microscopic analysis; type: functional, tissue-based; settings: time 3.0 day; how it was run: as §3
Brain [9] = assay: Induction of neurogenesis in CD-1 mouse brain assessed as increase in number of BrdU labeled proliferating cells at 10 nM, INH administered once daily for 3 days by confocal microscopic analysis; type: functional, tissue-based; settings: time 3.0 day; how it was run: as §3
Brain [10] = assay: Induction of neurogenesis in CD-1 mouse brain assessed as increase in number of proliferative neuronal progenitors at 10 nM, INH administered once daily for 3 days by confocal microscopic analysis; type: functional, tissue-based; settings: time 3.0 day; how it was run: as §3
Brain [11] = assay: Induction of neurogenesis in CD-1 mouse brain assessed as increase in total neuronal progenitors double cortin cells at 10 nM, INH administered once daily for 3 days by confocal microscopic analysis; type: functional, tissue-based; settings: time 3.0 day; how it was run: as §3

| SMILES | Activity [1] [%] | Activity (HEK-293T) | Activity (Neural Progenitor Cell [2]) | other results |
| --- | --- | --- | --- | --- |
| CC1=C[C@H]2[C@@]3(O)[C@H](C)[C@@H](OC(=O)Cc4ccccc4)[C@]4(OC(=O)C(C)C)[C@H]([C@@H]3C=C(CO)C[C@]2(O)C1=O)C4(C)C | 25 | – | – | – |
| CC1=C[C@H]2[C@@]3(O)[C@H](C)[C@@H](O)[C@]4(O)[C@H]([C@@H]3C=C(CO)C[C@]2(O)C1=O)C4(C)C | – | inactive | – | – |
| CC1=C[C@H]2[C@@]3(O)[C@H](C)[C@@H](OC(=O)Cc4ccccc4)[C@]4(OC(=O)Cc5ccccc5)[C@H]([C@@H]3C=C(CO)C[C@]2(O)C1=O)C4(C)C | 25 | – | – | – |
| CC1=C[C@H]2[C@@]3(O)[C@H](C)C[C@]4(OC(=O)Cc5ccccc5)[C@H]([C@@H]3C=C(CO)C[C@]2(O)C1=O)[C@@]4(C)COC(=O)C(C)C | – | Active | Active | Activity (Neural Progenitor Cell [3]): Active |
| C/C=C(/C)C(=O)O[C@@H]1[C@@H](C)[C@@]2(O)[C@@H](C=C(CO)C[C@]3(O)C(=O)C(C)=C[C@@H]23)[C@@H]2C(C)(C)[C@]12OC(=O)C(C)C | 15 | – | – | – |
| CC(=O)O[C@@H]1[C@@H](C)[C@@]2(O)[C@@H](C=C(CO)C[C@]3(O)C(=O)C(C)=C[C@@H]23)[C@@H]2C(C)(C)[C@]12OC(C)=O | 15 | – | Active | Activity (Brain [4]): Active; Activity (Brain [5]): Active |
| CC1=C[C@H]2[C@@]3(O)[C@H](C)[C@@H](OC(=O)C(C)C)[C@]4(OC(=O)C(C)C)[C@H]([C@@H]3C=C(CO)C[C@]2(O)C1=O)C4(C)C | – | – | – | Activity (Brain [6]): inactive; Activity (Brain [7]): Active; Activity (Brain [8]): inactive; Activity (Neural Progenitor Cell [3]): Active; Activity (Brain [9]): Active; Activity (Brain [10]): Active; Activity (Brain [11]): Active |
| CC1=C[C@H]2[C@@]3(O)[C@H](C)[C@@H](OC(=O)C(C)C)[C@]4(OC(=O)Cc5ccccc5)[C@H]([C@@H]3C=C(CO)C[C@]2(O)C1=O)C4(C)C | 25 | – | – | – |
| CC1=C[C@H]2[C@@]3(O)[C@H](C)[C@@H](O)[C@]4(OC(=O)C(C)C)[C@H]([C@@H]3C=C(CO)C[C@]2(O)C1=O)C4(C)C | – | inactive | inactive | – |
